Measurements collected from several papers.
Target: Histamine H1 receptor (HRH1, Homo sapiens, UniProt P35367)

| SMILES | test | conditions | measurement | value |
| --- | --- | --- | --- | --- |
| N#Cc1cc(Cn2c(N3CCCC3)nc3ccccc32)ccc1F | ligand displacement | 10 µM | inhibition | 73% |
| CC(C)(C)OC(=O)N1CCCC1CNC1CCC(c2cc(F)ccc2F)(S(=O)(=O)c2ccc(Cl)cc2)CC1 (centres unmarked) | cell-free assay | 10 µM | inhibition | 25.6% |
| O=C1N=C(N2CCCCN2)S/C1=C\c1ccc(F)cc1O | ligand displacement, radioligand | 10 µM | inhibition | < 10% |
| O=C(c1ccc(F)cc1)N(Cc1ccccc1)C1CCCCC1 | cell-free assay | 10 µM | inhibition | 23% |
| CN1CCC(C2c3ccccc3C=Cc3ccccc32)CC1 | binding | – | koff | 0.00035 s⁻¹ |
| COc1ccc(-n2nc(OCCCN3CCCCC3)ccc2=O)cc1 | ligand displacement | 1 µM | inhibition | 16.7% |
| C[C@H](NC(=O)Nc1cc2[nH]ncc2c(CO)n1)c1ccccn1 | cell-free assay | 10 µM | inhibition | 4.18% |
| Ic1cccc2cnccc12 | ligand displacement, radioligand | 10 µM | inhibition | 0% |
| CN(C)CCOC1c2ccccc2C=Cc2ccccc21 | binding | – | kon | 833000 M⁻¹ s⁻¹ |
| CCCNc1nc2ccccc2n1Cc1ccc(Cl)cc1 | ligand displacement | 10 µM | inhibition | 97.8% |
| CN1CCN(CCCOc2ccc(=O)n(-c3ccc(Cl)c(Cl)c3)n2)CC1 | ligand displacement | 1 µM | inhibition | 40.7% |
| CN1CCN(C2c3ccccc3CCc3ccccc32)CC1 | binding | – | koff | 0.002 s⁻¹ |
| Oc1cccc(Nc2nc(-c3ccc(F)cc3F)cs2)c1 | cell-free assay | 10 µM | inhibition | -19.9% |
| CN1CCC(=C2c3ccccc3CCc3cccnc32)CC1 | binding | – | koff | 0.000147 s⁻¹ |
| CCN(Cc1ccccc1C(F)(F)F)C(=O)C1CCN(S(=O)(=O)c2ccc3[nH]ncc3c2)CC1 | ligand displacement, radioligand | 10 µM | inhibition | 26% |
| CCN(CC)c1ccc(C2Nc3ccc(C(=O)c4ccccc4)cc3NC3=C2C(=O)CC(C)(C)C3)cc1 (centres unmarked) | ligand displacement, radioligand | 10 µM | inhibition | 40% |
| CN(C)CCOC1c2ccccc2CCc2ccccc21 | binding | – | kon | 1.1e+06 M⁻¹ s⁻¹ |
